Source: PubChem
The sample as a whole holds a higher share of hits than the screen did.
T cruzi inh – T. cruzi replication inhibition. T. cruzi beta-gal in NIH3T3, luminescence, 90 h. 1.4% of 300,000 active. AID 1885. inhibition, % (test concentration not listed);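 active = mean inhibition across valid replicates above about 55%, limit read from the data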;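 also: signal also drops with host cell toxicity which is not excluded here; higher percent means less beta-gal luminescence so fewer parasites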
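System: NIH/3T3 fibroblasts plus reporter T. cruzi. Medium: DMEM plus 2% FBS. Probe or stimulus: 5000 reporter trypomastigotes per well. Compound: single 50 nL compound addition per well in DMSO. Incubation: co-culture of at least 90 h after 3 h attachment. Detection: GalScreen β-gal luminescence, detergent lysis, 60 min. Evaluation: parasite load inhibition, %.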
MPTP block – blocks calcium-induced mitochondrial swelling; AID 602449; 1.4% of 360,000 active; isolated mouse mitochondria, Ca2+ swelling absorbance, 30 min; inhibition, % at 10 µM;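 active = inhibition of 50% or more, scaled per plate between neutral and stimulator controls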
Lipid droplet – hepatic lipid droplet formation modulation | AML12 mouse hepatocytes, oleate lipid droplets, BODIPY imaging | inhibition, % at 6.5 µM | AID 1656 | 0.4% of 240,000 active;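 active = lipid droplet intensity inhibited by at least 50%, with more than 500 cells counted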
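Assay system: AML12 hepatocytes (mouse); Probe or stimulus: oleic acid at 100 µM to induce lipid droplet formation; Dosing: compound at 6.5 µM only; Schedule: compound with oleate, overnight; Detection: fluorescence imaging, 20x objective, two fields per well; Measure: % inhibition of lipid droplet signal.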
DTT redox prof – compounds producing H2O2 with reducing agent – biochemical, NIH compound library profiling, artefact control for MLSCN library redox annotation, primary screen. activation, % at 10 µM. 0.03% of 200,000 active. DTT-dependent redox cycling H2O2, phenol red/HRP absorbance; 100% = 100 µM peroxide control, 0% = buffer. AID 878;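 active = activation of at least 50% relative to the plate's high and low controls in the primary single-dose screen; inactive = activation below 50%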;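 also: compound incubated with DTT at 0.8 mM final as the reducing agent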
Lmaj promast – reduces viability of Leishmania major promastigotes | resazurin fluorescence viability | inhibition, % at 10 µM | 9% of 200,000 active; in the data active = inhibition above about 50%;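 also: promastigotes grown with compound for 44 hours at 28 °C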
Each line names hits and unclear results; the compound was inactive in the other large screens.

CCCCN(CC)CCCNC(=S)Nc1ccc2nc(N3CCN(C)CC3)cc(C)c2c1	Lmaj promast 56.2
CCOC(=O)C1CCN(C(=O)Cn2ncc3c([nH]c4ccccc43)c2=O)CC1	none (no result: DTT redox prof, Lmaj promast)
CCCCN(CC)CCCNC(=S)Nc1ccc2nc(N3CCN(CC)CC3)cc(C)c2c1	Lmaj promast 96.4
O=C1CN(C(=O)c2cc([N+](=O)[O-])ccc2Cl)C(c2ccc(F)cc2)c2cc(F)ccc2N1 (stereo unspecified)	Lmaj promast 79.3
Cc1ccc2c(c1)CCCN2S(=O)(=O)c1cccc(C(=O)Nc2ccccc2C(=O)O)c1	T cruzi inh 58 (no result: DTT redox prof, Lmaj promast)
O=C(CN1CCOCC1)NN=Cc1ccc([N+](=O)[O-])o1	none (no result: T cruzi inh, Lipid droplet, DTT redox prof, Lmaj promast)
C/C(=N\NC(N)=S)c1ccc2c(c1)OCCO2	none (no result: DTT redox prof, Lmaj promast)
O=C(C1CCCN(Cc2ccccc2)C1)N1CCCCC1 (stereo unspecified)	none
Cc1noc(C)c1CSCC(=O)Oc1ccc(N(C)S(=O)(=O)c2ccc(Cl)cc2)cc1	none (no result: Lipid droplet, DTT redox prof, Lmaj promast)
O=C(NCCCN1CCOCC1)c1ccc(Sc2ccc(Br)cc2)c([N+](=O)[O-])c1	Lmaj promast 91.9
COc1ccc(S(=O)(=O)Cc2ccc(C(=O)NC3CCCCCC3)o2)cc1	none (no result: DTT redox prof, Lmaj promast)
CC1CC(C)CN(CCCn2c(=S)[nH]c3ccccc3c2=O)C1 (stereo unspecified)	Lmaj promast 89.5
O=C(O)Cc1cccc(=O)c(O)c1C(=O)O	none (no result: T cruzi inh, Lipid droplet, DTT redox prof, Lmaj promast)
Cc1ccc(Cl)cc1N1CCN(CC(=O)Nc2ccc(CN3CCCCC3)cc2)CC1	T cruzi inh 55, Lmaj promast 98
Cc1ccc(S(=O)(=O)N(C)c2c(C)ccc(S(=O)(=O)NC(C)(C)C)c2C)cc1	Lmaj promast 98.9
CCN1C(=O)/C(=C2\SC(=S)N(CC3CCCO3)C2=O)c2ccccc21 (stereo unspecified)	none (no result: T cruzi inh, MPTP block)
CCOC(=O)c1c(O)c2cc(Cl)ccc2n(CC)c1=O	none (no result: DTT redox prof, Lmaj promast)
COc1ccc(C(=O)C2CCCN(Cc3c(O)cccc3OC)C2)cc1OC (stereo unspecified)	none (no result: DTT redox prof, Lmaj promast)
CCN(CC)S(=O)(=O)c1ccc(OC)c(NC(=S)Nc2ccc(C)c(C)c2)c1	Lmaj promast 62
COc1ccc(C(=O)C2CCCN(Cc3ccc4nonc4c3)C2)cc1OC (stereo unspecified)	Lmaj promast 88.9
O=[N+]([O-])c1cn(-c2nc(-c3ccco3)cc(C(F)(F)F)n2)cn1	T cruzi inh 64.6
O=C(COC(=O)/C=C/c1cccc(C(F)(F)F)c1)NCc1ccco1	none (no result: Lipid droplet, DTT redox prof, Lmaj promast)
COc1ccc(CNC(=O)CSc2nc(-c3ccccc3)cc(-c3cccs3)c2C#N)cc1	none
O=C(NCCOc1ccccc1)c1ccccc1[N+](=O)[O-]	none
COc1ccc(-c2csc(NC(=O)CS(=O)(=O)c3ccccc3)n2)cc1	none (no result: Lipid droplet, DTT redox prof, Lmaj promast)
Cc1nnc(-c2cccc(Br)c2)c2cn(-c3cccc(Br)c3)nc12	T cruzi inh 60 (no result: Lipid droplet)
Cc1cccc(C(=O)N/N=C/c2ccccn2)c1	none
COc1cc(/C=C2\SC(=Nc3ccccc3)N(CCc3c[nH]c4ccccc34)C2=O)ccc1OC(C)C(=O)O (stereo unspecified)	none
O=C(CSc1ncccn1)N1CCC(Cc2ccccc2)CC1	none
COc1cccc(NC(=O)CN(c2ccc([N+](=O)[O-])cc2)S(=O)(=O)c2ccccc2)c1	Lmaj promast 97.6
COc1ccccc1Cn1c(-c2ccccc2OC)nc2ccccc21	Lmaj promast 98.4
Cc1ccc(C(C)C)c(OCc2ccc(C(=O)N/N=C/c3ccc(O)c(O)c3)cc2)c1	Lmaj promast 100
NS(=O)(=O)c1ccc(N=Nc2c(-c3ccccc3)[nH]n(-c3nc(-c4ccccc4)cs3)c2=O)cc1	Lmaj promast 73.3
COCCc1nc2ccc(C(=O)N(C)Cc3cccc(-n4nc(C)cc4C)c3)cc2o1	none (no result: DTT redox prof, Lmaj promast)
CN(C)CCNC(=O)Cn1ccc2cc(S(=O)(=O)N3CCCCCC3)ccc21	none (no result: DTT redox prof, Lmaj promast)
O=C1C2C3C=CC(C2C(=O)N1c1cccc(O)c1)C1C2C(=O)N(c4cccc(O)c4)C(=O)C2C31 (stereo unspecified)	none
CCN1CCN(CC(O)COc2ccc3c(c2)CCC3)CC1 (stereo unspecified)	Lmaj promast 83.5
CCOc1cc(S(=O)(=O)NCc2ccccc2)ccc1Br	none
COc1ccc(/C=C/C(=O)c2ccc3c4c(cccc24)CC3)cc1OC	Lmaj promast 60
S=C(Nc1ccccn1)c1ccccn1	Lmaj promast 98
CCc1ccc(CN2CCCC(CCC(=O)N3CCN(c4ccccn4)CC3)C2)o1 (stereo unspecified)	T cruzi inh 59 (no result: DTT redox prof, Lmaj promast)
CCOC(=O)c1c(/N=C/N(C)C)sc(/C=N/Nc2ccccc2)c1-c1ccccc1Cl	none
CCOC(=O)c1c(-c2ccccc2)csc1NC(=O)C(C)NCCCN1CCOCC1 (stereo unspecified)	none
CCOC(=O)c1oc2ccc(S(=O)(=O)n3nc(-c4ccc(C)cc4)cc3N)cc2c1C	Lmaj promast 91 (no result: Lipid droplet)
CCOCCn1ccc2c(OCC(=O)NCc3ccccc3)cccc2c1=O	none (no result: Lipid droplet, DTT redox prof, Lmaj promast)
COc1cc(C2SCC(=O)N2CCCN(C)C)cc(OC)c1OC (stereo unspecified)	T cruzi inh 60.9
Cc1ccccc1NC(=O)C1CC(=O)N(c2ccc3c4c(cccc24)CC3)C1 (stereo unspecified)	none (no result: Lipid droplet)
CN(Cc1ccccc1)S(=O)(=O)c1nnc(NC(=O)c2ccc(F)cc2)s1	none (no result: DTT redox prof, Lmaj promast)
COc1ccc2ccccc2c1/C=N/Nc1ccc(Cl)c(C(=O)O)c1	none (no result: DTT redox prof, Lmaj promast)
Cc1ccc(S(=O)(=O)N/N=C\c2ccc([N+](=O)[O-])o2)cc1C	none (no result: DTT redox prof, Lmaj promast)
CSC1=NC(C)(C)C=C(/C=C/c2c(Cl)cccc2Cl)N1	Lmaj promast 58.3
CC(=O)NC(C)c1cc(Cl)c2cccnc2c1O (stereo unspecified)	none (no result: T cruzi inh, Lipid droplet, DTT redox prof, Lmaj promast)
COc1ccc(C2NCCc3c2[nH]c2ccccc32)cc1COc1ccc(F)cc1 (stereo unspecified)	Lipid droplet inconclusive, Lmaj promast 100.3
CC(C)(C)OC(=O)N1CCN(C(=O)OCC2c3ccccc3-c3ccccc32)CC1C(=O)O (stereo unspecified)	none (no result: Lipid droplet, DTT redox prof, Lmaj promast)
Cc1ccc(SCc2[nH]nc3c2C(c2ccc(C)o2)C(C#N)=C(N)O3)cc1 (stereo unspecified)	Lmaj promast 86 (no result: Lipid droplet)
CCOC(=O)C1(CCc2ccccc2)CCN(Cc2ccc(OC)cc2)CC1	Lmaj promast 85
COc1ccccc1NS(=O)(=O)c1cc(NC(=O)c2ccc3ccccc3n2)ccc1Cl	none
Cc1cccc(C(=O)NC(=S)Nc2ccccc2C(=O)O)c1	none
C=CCOc1ccc(CNCc2cccnc2)cc1OCC	none (no result: DTT redox prof, Lmaj promast)
Cc1cn(-c2cc(NC(=O)c3ccc(C)c(NC(=O)c4cccc(-c5cn[nH]c(=O)c5)c4)c3)cc(C(F)(F)F)c2)cn1	none (no result: Lipid droplet, DTT redox prof, Lmaj promast)
CCOc1ccc(N(Cc2ccc(C(=O)O)cc2)S(=O)(=O)c2ccc(C)cc2)cc1	none (no result: DTT redox prof, Lmaj promast)
CC(C)N(C)NC(=S)Nc1ccccc1	Lmaj promast 62.5
Cc1c(CCOC(=O)C23CC4CC(CC(C4)C2)C3)sc[n+]1Cc1ccccc1	Lmaj promast 98.5
c1cc(C(c2nnnn2C2CCCCC2)N2CCN3CCCC3C2)ccn1 (stereo unspecified)	none
O=C(CSc1nnc2ccccn12)NNC(=O)c1ccc(Br)cc1	none
COC(=O)c1ccc(N/C=C\C(=O)c2ccc3c(c2)OCO3)cc1	none
CC/C(=N\NC(=O)CNC(=O)/C=C/c1ccc(OC)cc1)c1ccccc1	none (no result: DTT redox prof, Lmaj promast)
S=c1[nH]nc(-c2cccnc2)n1C1CCCCC1	Lmaj promast 53
CCOC(=O)c1c(C)[nH]c(C(=O)CSc2nccc(C)n2)c1C	Lmaj promast 75.3
